Assay outcomes (PubChem)
In the library only some 0.62% were active in any assay of this set; here they are far more common.
TNAP act hiacc: TNAP activators at high phosphate acceptor level, primary screen, biochemical, luminescence, uHTS. Alkaline phosphatase, tissue-nonspecific isozyme (Homo sapiens), P05186. purified TNAP, CDP-star luminescence, 1 M DEA, 30 min; stronger effect = higher value; 0 = EDTA background, 1 = DMSO-only activity. AID 1136, 2008. 200,000 tested, under 10 active. activation factor at 20 µM;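 active means activation factor at least 2 at 20 µM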
Target sequence (P05186 whole entry, looked up): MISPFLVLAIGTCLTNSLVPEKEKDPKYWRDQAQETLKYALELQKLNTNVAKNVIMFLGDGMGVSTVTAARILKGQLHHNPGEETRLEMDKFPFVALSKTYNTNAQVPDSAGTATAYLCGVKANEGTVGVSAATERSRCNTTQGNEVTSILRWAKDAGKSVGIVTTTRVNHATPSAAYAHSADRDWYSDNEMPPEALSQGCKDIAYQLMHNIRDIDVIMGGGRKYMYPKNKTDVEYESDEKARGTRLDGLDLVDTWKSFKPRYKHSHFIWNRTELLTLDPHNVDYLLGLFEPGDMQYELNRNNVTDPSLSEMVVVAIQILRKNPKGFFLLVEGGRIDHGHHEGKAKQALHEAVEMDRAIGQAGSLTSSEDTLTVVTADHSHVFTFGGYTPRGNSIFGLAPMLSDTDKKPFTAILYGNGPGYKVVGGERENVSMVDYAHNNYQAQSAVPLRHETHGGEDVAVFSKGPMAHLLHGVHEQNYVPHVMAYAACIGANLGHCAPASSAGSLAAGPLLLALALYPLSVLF
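Measured by: Luminescent substrate turnover signal | Test system: Human TNAP | Input: TNAP 1/800 final | Dosing: 20 µM single point | Schedule: 30 min, room temperature | Controls: EDTA wells as negative control, DMSO wells as positive control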
TNAP inh hiacc: human TNAP enzyme inhibitors, primary screen, biochemical, luminescent, high phosphate acceptor level, uHTS | hit rate 0.03% among 200,000 | AID 1135, 2008 | inhibition, % at 20 µM | Alkaline phosphatase, tissue-nonspecific isozyme (Homo sapiens), P05186 | purified TNAP, CDP-star luminescence, 1 M DEA;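 active means over 50% inhibition of tissue-nonspecific alkaline phosphatase at 20 µM in the single-dose screen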;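 further: plate controls were DMSO wells for no effect and EDTA-quenched wells as full inhibition for full effect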
TNAP inh noacc: human TNAP enzyme inhibitors, primary screen, biochemical, luminescent, no phosphate acceptor, uHTS. hit rate 0.26% among 200,000. inhibition, % at 20 µM. purified TNAP, CDP-star luminescence, 30 min. Alkaline phosphatase, tissue-nonspecific isozyme (Homo sapiens), P05186;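 active means tissue-nonspecific alkaline phosphatase inhibition above about 50% at 20 µM in the single-dose screen, limit read from the data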;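 further: 0% = DMSO negative control and 100% = EDTA positive control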
PMI act satM6P: human PMI activators, high substrate, primary screen, biochemical, fluorescence intensity, near-saturating mannose 6-phosphate. coupled PMI enzyme assay, resazurin fluorescence, 20 min; stronger effect = higher value; 1 = untreated enzyme, 0 = substrate-free blank. Mannose-6-phosphate isomerase (Homo sapiens), P34949. hit rate 0.34% among 190,000. activation factor at 20 µM. AID 1216, 2008;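 active means activation factor of 2 or more at 20 µM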
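test system = human PMI in coupled enzyme assay | medium = HEPES-buffered pH 7.4 with magnesium and detergent | also added = 1.0 mM mannose-6-phosphate substrate with 0.22 mM NADP+ | compound = 20 µM single dose | times = 20 min incubation at room temperature | measured by = resorufin fluorescence (Ex 544/Em 590 nm) from resazurin via diaphorase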
PMI activator: activators of human PMI, primary screen, biochemical, fluorescence intensity, near-Km mannose 6-phosphate | purified human PMI, coupled resazurin fluorescence, 20 min; stronger effect = higher value; 1 = vehicle control, 0 substrate-free wells | activation factor at 20 µM | hit rate 0.005% among 190,000;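 active means activation factor of 2 or more at 20 µM, relative to plate controls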
An asterisk follows results filed as active; . = no result given.

SMILES	TNAP act hiacc	TNAP inh hiacc	TNAP inh noacc	PMI act satM6P	PMI activator
C/C(=N\Nc1ccc(Cl)c(C(=O)O)c1)c1ccc2c(c1)OCO2	1.1	-5.9	-14.8	2.8*	1.9
C/C(=N\NC(=O)C(=O)N/N=C(\C)c1cccc(O)c1)c1cccc(O)c1	1	-2.8	54.9*	1	1
COc1cc(-c2cc(=O)c3c(O)c(OC)c(OC)c(O)c3o2)ccc1O	0.9	5.4	64.3*	0.6	0.6
CC1CCC/C(=N\Nc2ccc(Cl)c(C(=O)O)c2)C1 (configuration not stated)	1	-0.7	-4.9	2.1*	1.7
COc1cccc(C2SCC(=O)N2c2ccc(Br)cc2)c1OC (configuration not stated)	1	-1.7	-10.9	2.2*	1.7
Cc1cccc2sc(NNC(=O)c3ccc(S(=O)(=O)N4CCCC(C)C4)cc3)nc12 (configuration not stated)	1	4.5	-7.4	1.2	1.1
COc1ccccc1N1CCN(/N=C/c2ccc(O)c(O)c2)CC1	1	0.6	53.9*	0.6	0.3
COC(=O)C(NC(=O)c1ccccc1)(Nc1nccs1)C(F)(F)F (configuration not stated)	1.1	-5.2	-9.4	0.9	0.9
CC(C)OC(=O)C1CC(C)(O)C(=O)C(C(=O)OC(C)C)C1c1ccc([N+](=O)[O-])cc1 (configuration not stated)	1	3.2	-0.2	1	0.9
COc1ccc(/C(=N\Nc2ccccc2C(=O)O)c2ccccc2)cc1	1	-3.5	-4.1	2.2*	1.6
CCCCc1nc(SCC(=O)Nc2ccc(S(N)(=O)=O)cc2)n[nH]1	1	-1.2	60.2*	1	1
CCSc1nnc(-c2ccccc2SC)o1	1	0.9	-1.7	2.1*	1.8
NC(=S)N/N=C\c1c2ccccc2cc2ccccc12	1	-0.7	1.0	2.3*	1.6
COc1ccc(C2CC(=O)Nc3n[nH]c(-c4ccccc4)c32)cc1OC (configuration not stated)	1	-0.7	64.2*	0.9	0.9
Cc1cc(=O)[nH]c(SCC(=O)NCC2CCCCC2)c1C#N	1	-1.8	-8.0	1	1.1
CC(C)(C)NC(=O)Cn1c(Cl)nc2ccccc21	1	-3.7	-3.9	1	1
CC(C)(C)OC(=O)NNC(=O)Nc1ccccc1C(F)(F)F	1	-4.1	-10.8	0.9	1
CCOC(=O)C(NCc1ccc(F)cc1)(NC(=O)c1ccccc1)C(F)(F)F (configuration not stated)	1.1	-6.4	-2.9	1.1	1.1
Cc1oc(-c2ccccc2)nc1C(=O)N1CCN(c2ccc(F)cc2)CC1	1	-3.3	-12.9	1.1	1
COc1cc(/C=C2\SC(=S)N(Nc3ccccc3)C2=O)ccc1O	0.4	55.0*	44.5	0.8	0.8
S=C1NC2=C(CCC/C2=C\c2ccccc2)C(c2ccccc2)N1 (configuration not stated)	1	-1.0	7.9	2.4*	1.6
CCOc1cc(/C=C2\CCC/C(=C\c3cc(Cl)c(O)c(OCC)c3)C2=O)cc(Cl)c1O	0.5	53.4*	49.3	0.7	0.9
COc1ccccc1-c1ccc(/C=C2/C=C(C)OC2=O)o1	0.9	5.9	19.5	2*	1.6
CCOP(=O)(OCC)C(NC(=O)c1cccs1)C(F)(F)F (configuration not stated)	1.1	-7.5	-2.1	1	1
O=C(Nc1ccccc1Cl)c1ccccc1Cl	1	-4.3	-6.7	0.9	0.9
SMILES	TNAP act hiacc	TNAP inh hiacc	TNAP inh noacc	PMI act satM6P	PMI activator
CCSc1oc(-c2cccs2)nc1S(=O)(=O)c1ccccc1	1	-3.9	-10.3	2*	1.7
CCc1ccccc1NC(=O)CSc1nc(-c2ccccc2)nn1C(=O)c1cccc([N+](=O)[O-])c1	1.1	-5.0	15.0	1	0.9
CCOc1ccccc1NC(=O)c1c(NC(=O)CCC(=O)O)sc2c1CCCCC2	1	1.2	-4.9	2.1*	1.6
Cn1cccc1-c1cc(C(=O)N2CCc3c([nH]c4ccccc34)C2c2ccccn2)[nH]n1 (configuration not stated)	1	-3.3	18.5	1	1
COc1cccc(NC(=S)N/N=C2\CC3CCC2(C)C3(C)C)c1 (configuration not stated)	1	0.8	-3.2	1	0.9
COCCCN(C(=S)NC(=O)C12CC3CC(CC(C3)C1)C2)c1c(N)n(Cc2ccccc2)c(=O)[nH]c1=O	1	-4.3	-24.4	1	0.8
CCc1ccc2nc3n[nH]c(N)c3cc2c1	1	0.6	-9.7	1	1
CC1(C)c2ccccc2N2CCC(=O)NC21/C=C/c1ccco1 (configuration not stated)	1.1	-7.7	-4.6	1	1.1
O=C(CSc1ccc(F)cc1)NC(=O)NCc1ccccc1	1	-3.6	0.0	0.9	0.9
Cc1[nH]nc2c1C(C1CC=CCC1)C(C#N)=C(N)O2 (configuration not stated)	1	2.1	72.4*	1	0.9
COc1cc2c(cc1OC)CN(Cc1cc(=O)oc3cc(C)c(C)cc13)CC2	1	-2.8	-42.2	2.2*	1.5
COc1cccc(-c2cc(N3C(=O)Nc4ccccc4N3O)n[nH]2)c1	1	-3.6	1.3	1	1.1
O=C(N/N=C/c1ccncc1)c1ccccc1	1	-2.8	-10.6	1	1.1
CCOC(=O)N1CCC2(CC1)C(C#N)=C(N)Oc1n[nH]c(C)c12	1	-3.7	-11.9	1.1	1.1
Cc1cc(C)c2c(N)c(C(=O)NCc3ccco3)sc2n1	1	-1.9	-1.3	2*	1.7
O=C1N/C(=C/c2cccs2)C(=O)N1Cc1ccc(Br)cc1	1	-3.2	9.8	1.1	1.2
O=c1/c(=C/c2cccc3ccccc23)sc2ncnn12	1	-3.7	16.5	1	1
O=C(COC(=O)c1cnccn1)NCc1ccc2c(c1)OCO2	1.1	-5.8	-4.8	1.2	1.2
CC(C)C1Nc2ccc(C(=O)O)cc2C2C=CCC21 (configuration not stated)	1.1	-6.7	-8.1	1.1	1.3
CC(C)(C)C(=O)Cn1nc(Cl)nc1Cl	1	2.7	-2.3	1.1	1.2
CCC1(C)Cc2nc3sc(C(=O)O)c(N)c3cc2CO1 (configuration not stated)	1	0.5	2.9	2.2*	1.5
O=C(Nc1ncn[nH]1)c1ccc(Cl)c(S(=O)(=O)Nc2ccc(Cl)cc2)c1	1	-0.5	-64.7	2.1*	1.6
CCCCc1n[nH]c2c1C(=O)CC(C)(C)C2	1	-3.1	86.6*	1	1
CCc1ccccc1N/N=C(/C)c1c(O)cc(C)oc1=O	1	0.5	-7.9	2.7*	1.7
